# Measurements as given in ChEMBL document CHEMBL1142496, “Studies on enzyme-cleavable dialkoxymethyl-cyclosaligenyl-2',3'-dideoxy-2',3'-didehydrothymidine monophosphates” (J Med Chem, 2008).
# How the values were obtained:
# [1] = Stability in RPMI-1640 medium containing 10% heat inactivated fetal calf serum at pH 7.6 assessed as hydrolysis half life; format: physicochemical; settings: cattle, RPMI-1640 medium with 10% heat-inactivated fetal calf serum
# Summary of the method: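 Stability in RPMI-1640 culture medium with 10% fetal calf serum heat-inactivated for 30 min at 56 °C (pH 7.6). Handled like the cell-extract incubations, with medium in place of extract; triester half-life and formyl-product formation followed by HPLC.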
# [2] = Stability in aqueous 25 mM phosphate buffer at pH 7.6 assessed as hydrolysis half life; format: physicochemical
# Summary of the method: (§1)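 Chemical stability in aqueous 25 mM phosphate buffer at pH 7.3 or 7.6. Triester cleavage followed by HPLC; half-life refers to disappearance of the intact triester.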
# [3] = test system: Human immunodeficiency virus 1; experiment: Antiviral activity against HIV1 in human wild type CEM/0 cellss; format: functional, organism-based; settings: Human immunodeficiency virus 1, CCRF-CEM
# Summary of the method: (§2)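 Anti-HIV assay in T-lymphocytes: wild-type CEM/0 cells infected with HIV-1 or HIV-2, and thymidine kinase-deficient CEM/TK⁻ cells infected with HIV-2. Cells grown in RPMI-1640 with 10% heat-inactivated fetal calf serum. Read-out is the 50% effective concentration, given as the mean of two to three independent experiments.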
# [4] = test system: Human immunodeficiency virus 2; experiment: Antiviral activity against HIV2 in human wild type CEM/0 cellss; format: functional, organism-based; settings: Human immunodeficiency virus 2, CCRF-CEM; summary of the method: as §2
# [5] = test system: Human immunodeficiency virus 2; experiment: Antiviral activity against HIV2 in thymidine kinase deficient human CEM/TK- cellss; format: functional, organism-based; settings: Human immunodeficiency virus 2, CEM-TK(-); summary of the method: as §2
# [6] = Cytostatic activity against human wild type CEM/0 cellss; format: cell-based, CCRF-CEM; settings: wild-type CEM/0 cells
# Summary of the method: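 Cytostatic activity on T-lymphocyte CEM cultures, reported as the 50% cytostatic concentration.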
# [7] = Stability in aqueous 25 mM phosphate buffer at pH 7.3 assessed as hydrolysis half life; format: physicochemical; summary of the method: as §1
# [8] = Stability in human CEM cells extracts at pH 6.9 assessed as hydrolysis half life; format: ADME, CCRF-CEM; settings: CEM cell extracts
# Summary of the method: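 Enzymatic stability assay: triesters incubated in CEM cell extracts (pH 6.9) over varied incubation times. Acetic acid was not used to stop the reaction for acid-sensitive compounds. Samples analysed by HPLC to give the half-life of triester cleavage.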
# [9] = test system: Human immunodeficiency virus; experiment: Antiviral activity against HIV; format: functional, organism-based; settings: Human immunodeficiency virus 1; summary of the method: as §2
Structure (SMILES),half-life [1] [h],half-life [2] [h],EC50 [3] [µM],EC50 [4] [µM],EC50 [5] [µM],CC50 [6] [µM],half-life [7] [h],half-life [8] [h],EC50 [9] [µM]
Cc1cc(C=O)cc2c1OP(=O)(OC[C@@H]1C=C[C@H](n3cc(C)c(=O)[nH]c3=O)O1)OC2 (stereo not given in full),0.7,0.35,0.45,1.27,4.5,82,,,
Cc1cn([C@H]2C=C[C@@H](COP3(=O)OCc4cc(C=O)cc(C(C)(C)C)c4O3)O2)c(=O)[nH]c1=O (stereo not given in full),1.5,1.1,0.39,1,15,33,1,,
Cc1cn([C@H]2C=C[C@@H](CO[P@@]3(=O)OCc4cc(C(OC(=O)C(C)C)OC(=O)C(C)C)cc(C(C)(C)C)c4O3)O2)c(=O)[nH]c1=O,4.5,2.9,0.89,1.9,3.6,40,3.8,0.8,
Cc1cn([C@H]2C=C[C@@H](CO)O2)c(=O)[nH]c1=O [STAVUDINE],,,0.86,1.9,62,182,,,
Cc1cn([C@H]2C=C[C@@H](COP3(=O)OCc4cc(C(C)(C)C)cc(C=O)c4O3)O2)c(=O)[nH]c1=O (stereo not given in full),0.3,0.1,0.99,1,5.1,8.8,0.25,,
CC(=O)OC(OC(C)=O)c1cc(C)cc2c1OP(=O)(OC[C@@H]1C=C[C@H](n3cc(C)c(=O)[nH]c3=O)O1)OC2 (stereo not given in full),1.5,1.1,0.52,1,6.5,19,3.2,0.25,
Cc1cc(C(OC(=O)C(C)C)OC(=O)C(C)C)cc2c1OP(=O)(OC[C@@H]1C=C[C@H](n3cc(C)c(=O)[nH]c3=O)O1)OC2 (stereo not given in full),1.6,1.1,1.6,0.95,> 10,20,1.3,0.5,
Cc1cccc2c1OP(=O)(OC[C@@H]1C=C[C@H](n3cc(C)c(=O)[nH]c3=O)O1)OC2 (stereo not given in full),,,,,,,,,0.1
Cc1cn([C@H]2C=C[C@@H](COP3(=O)OCc4cc(C(C)(C)C)ccc4O3)O2)c(=O)[nH]c1=O (stereo not given in full),,,,,,,7.2,,
Cc1cn([C@H]2C=C[C@@H](CO[P@]3(=O)OCc4cc(C(OC(=O)C(C)C)OC(=O)C(C)C)cc(C(C)(C)C)c4O3)O2)c(=O)[nH]c1=O,5.7,2.5,0.72,0.85,1.4,14,3.3,1,
Cc1cc(C=O)c2c(c1)COP(=O)(OC[C@@H]1C=C[C@H](n3cc(C)c(=O)[nH]c3=O)O1)O2 (stereo not given in full),0.3,0.3,3.6,1.4,29,29,0.25,,
CC(=O)OC(OC(C)=O)c1cc(C(C)(C)C)cc2c1OP(=O)(OC[C@@H]1C=C[C@H](n3cc(C)c(=O)[nH]c3=O)O1)OC2 (stereo not given in full),1.9,1.2,0.72,1,7.3,7.9,3.7,< 0.1,
CC(=O)OC(OC(C)=O)c1cc2c(c(C(C)(C)C)c1)O[P@](=O)(OC[C@@H]1C=C[C@H](n3cc(C)c(=O)[nH]c3=O)O1)OC2,2.9,2.7,0.54,0.75,0.29,17,7.9,0.3,
CC(=O)OC(OC(C)=O)c1cc2c(c(C(C)(C)C)c1)OP(=O)(OC[C@@H]1C=C[C@H](n3cc(C)c(=O)[nH]c3=O)O1)OC2 (stereo not given in full),2.8,2.6,0.65,0.8,0.78,19,7.9,0.15,
CC(=O)OC(OC(C)=O)c1cc(C)c2c(c1)COP(=O)(OC[C@@H]1C=C[C@H](n3cc(C)c(=O)[nH]c3=O)O1)O2 (stereo not given in full),1.5,1.9,0.5,0.7,6.3,44,,,
CC(=O)OC(OC(C)=O)c1cc2c(c(C(C)(C)C)c1)O[P@@](=O)(OC[C@@H]1C=C[C@H](n3cc(C)c(=O)[nH]c3=O)O1)OC2,2.8,2.4,1.1,0.84,3.9,51,8.3,0.15,
Cc1cn([C@H]2C=C[C@@H](CO[P@@]3(=O)OCc4cc(C=O)cc(C(C)(C)C)c4O3)O2)c(=O)[nH]c1=O,1.6,0.3,0.81,1.4,10,41,1,,
Cc1cn([C@H]2C=C[C@@H](COP3(=O)OCc4cc(C(OC(=O)C(C)C)OC(=O)C(C)C)cc(C(C)(C)C)c4O3)O2)c(=O)[nH]c1=O (stereo not given in full),5.9,2.7,0.53,2,2.4,20,3.5,1,
Cc1cn([C@H]2C=C[C@@H](CO[P@]3(=O)OCc4cc(C=O)cc(C(C)(C)C)c4O3)O2)c(=O)[nH]c1=O,1.7,1.3,0.16,0.69,2.6,27,1.3,,
